Shown are actives, neighbours in structure and some others; about 3.5% of the full set was active somewhere.
WT yeast gro inh – growth inhibition of WT strain, primary screen, mitochondrial fusion inhibitor project, WT and mutant strains, chemical genetic; 190,000 compounds, 2.1% hits; AID 1362, 2008; inhibition, % at 10 µM; mitochondrial fusion phenotypic screen; in the data active = inhibition above about 58%; tested in S. cerevisiae
ABCG2 block – ABCG2 efflux pump inhibitors, primary screen, multiplex with ABCB1, IgMXP3 cells, flow cytometry; 190,000 compounds, 0.1% hits; inhibition, % at 6.6 µM; JC-1 efflux;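 active = inhibition above 80%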
Target sequence (Q9UNQ0 whole entry, looked up): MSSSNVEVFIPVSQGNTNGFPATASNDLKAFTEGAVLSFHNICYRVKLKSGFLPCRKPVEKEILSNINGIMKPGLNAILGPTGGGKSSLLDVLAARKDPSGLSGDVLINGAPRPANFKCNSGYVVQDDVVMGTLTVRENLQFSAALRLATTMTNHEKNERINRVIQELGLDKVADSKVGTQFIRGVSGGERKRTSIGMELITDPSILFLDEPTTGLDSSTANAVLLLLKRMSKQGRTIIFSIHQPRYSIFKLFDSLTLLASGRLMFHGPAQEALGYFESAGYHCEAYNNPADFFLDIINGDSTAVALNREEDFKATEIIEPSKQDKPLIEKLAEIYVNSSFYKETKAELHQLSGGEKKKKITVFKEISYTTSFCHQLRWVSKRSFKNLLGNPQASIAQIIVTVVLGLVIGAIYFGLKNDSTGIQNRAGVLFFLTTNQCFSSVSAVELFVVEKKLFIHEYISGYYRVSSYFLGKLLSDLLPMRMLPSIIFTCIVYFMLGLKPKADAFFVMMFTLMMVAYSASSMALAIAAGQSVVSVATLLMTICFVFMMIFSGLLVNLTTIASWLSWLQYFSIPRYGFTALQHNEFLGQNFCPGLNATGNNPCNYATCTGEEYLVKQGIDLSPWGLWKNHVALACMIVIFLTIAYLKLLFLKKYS
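Measure – % inhibition of efflux relative to nicardipine and DMSO · Test system – ABCG2 IgMXP3 and barcoded ABCB1 CCRF-Adr cell mix · Control set – nicardipine as high control, DMSO as low control · Compound – one concentration, 6.6 µM final · Signal – flow cytometry of retained JC-1 fluorescence · Timing – 10 min exposure at 25 °C with rotation, no wash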
MEKK2 WT-MEK5 – modulators of MEK5 binding to wildtype MEKK2, primary screen, biochemical, multiplex bead flow cytometry, Alexa488-MEK5 | 290,000 compounds, 1.1% hits | Alexa488-MEK5 binding to MEKK2 WT; actives lie on both sides | binding response (% of control), % at 10 µM; in the data active = binding response below about 67% or above about 130%
MEKK3 PB1 HTS – modulators of MEKK3-MEK5 PB1 binding, primary screen, biochemical, wildtype MEKK3, multiplex bead flow cytometry, Alexa488-MEK5. bead-based flow cytometry, Alexa488-MEK5 binding to MEKK3; actives lie on both sides; 0 = blocked by unlabeled MEK5, 100 = vehicle. binding response (% of control), % at 10 µM. 290,000 compounds, 1.4% hits;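 active = binding response more than 3 SD above or below the average of its plate-row segment, actives on both sides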;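 also: Alexa488 bead fluorescence after subtracting the streptavidin-only scavenger bead signal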
ABCB1 inh – ABCB1 efflux pump inhibitors, primary screen, cell-based, multiplex, flow cytometry, ABCG2 counter-screen; ATP-dependent translocase ABCB1 (Homo sapiens), P08183; CCRF-Adr cells, JC-1 efflux; inhibition, % at 6.6 µM; 190,000 compounds, 0.067% hits; in the data active = inhibition above about 40%;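 also: higher value means more JC-1 retained so stronger ABCB1 efflux block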
MEKK2mut PB1 HTS – MEK5 binding signal on mutant MEKK2 PB1, primary screen, biochemical, multiplex bead flow cytometry, Alexa488-MEK5. percent response, % at 10 µM. Alexa488-MEK5 binding to MEKK2 mutant. 290,000 compounds, 0.35% hits; in the data active = percent response above about 24%, passing the limit was not always enough
MEKK2wt confirm – modulators of MEK5 binding to wildtype MEKK2, confirmation, biochemical, single concentration, multiplex bead flow cytometry; Alexa488-MEK5 binding to MEKK2 WT; actives lie on both sides; AID 1892, 2009; 5,900 compounds, 2.4% hits; binding response (% of control), % at 10 µM; shares compounds with MEKK3 PB1 HTS; in the data active = binding response below about 16% or above about 210%; inactive = in between
MEKK2mut confirm – mutant MEKK2 PB1-MEK5 binding signal retest – biochemical, single concentration, multiplex bead flow cytometry, confirmation | Alexa488-MEK5 binding to MEKK2 mutant | 5,900 compounds, 2% hits | percent response, % at 10 µM | shares compounds with MEKK3 PB1 HTS | AID 1893, 2009; in the data active = percent response mostly above about 71%, no sharp cut-off; inactive = mostly below about 38%;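 also: higher means compound restores mutant binding toward wildtype level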
MEKK3-MEK5 inh – MEKK3 wild-type PB1 binding to MEK5, inhibitors, confirmation, biochemical, bead multiplex flow cytometry, single concentration, wildtype. AID 1894, 2009. shares compounds with MEKK3 PB1 HTS. 5,900 compounds, 1.8% hits. Alexa488-MEK5 binding to MEKK3; hits give low values. binding response (% of control), % at 10 µM;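 active = binding response below 72% of control, or above a set upper limit, though filed actives all read lower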;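 also: lower values mean stronger disruption of MEK5 binding to MEKK3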
Large screens that a line does not name were inactive (follow-up assays come after a bar, where shown); [ ] = remark or other dose.

CCOC(=O)c1cc2ccc3ccccc3c2oc1=O	none (no result: WT yeast gro inh, ABCG2 block, ABCB1 inh)
COc1ccc(C2=NN(CC(=O)NCc3ccco3)C(=O)CC2)cc1	MEKK3 PB1 HTS 130 | MEKK2wt confirm inactive | MEKK2mut confirm inactive | MEKK3-MEK5 inh inactive
Cc1cc(C)n(-c2ccc(C(=O)NC(C)C)cc2)n1	MEKK2 WT-MEK5 -5.0[inhibitor], MEKK3 PB1 HTS -1.0[inhibitor] | MEKK2wt confirm inactive | MEKK2mut confirm inactive | MEKK3-MEK5 inh inactive
COCCCN1C(=O)c2ccc(C(=O)OCC(=O)N(C)c3ccccc3)cc2C1=O	none
CNC(=S)N1CCN(C(=O)C2CCCO2)CC1 (stereo not drawn)	MEKK3 PB1 HTS 67[inhibitor] | MEKK2wt confirm inactive | MEKK2mut confirm inactive | MEKK3-MEK5 inh inactive
CC(=O)Nc1ccc(C(=O)OCC(=O)NCc2ccc(Cl)cc2)cc1	none
Cc1ccc(OCC(O)Cn2c3ccccc3c3ccccc32)cc1 (stereo not drawn)	none
CNC(=O)c1ccsc1NC(=O)c1ccc(S(=O)(=O)N2CCCc3ccccc32)cc1	none
COc1ccc(C2c3ccc4ccccc4c3Oc3ncn(CCCN(C)C)c(=N)c32)cc1 (stereo not drawn)	MEKK2 WT-MEK5 202, MEKK2mut PB1 HTS 51 (no result: WT yeast gro inh, ABCG2 block, ABCB1 inh) | MEKK2wt confirm inactive | MEKK2mut confirm inactive | MEKK3-MEK5 inh inactive
CCc1nnc(NC(=O)C2CC(=O)N(Cc3ccco3)C2)s1 (stereo not drawn)	MEKK3 PB1 HTS 122.0 | MEKK2wt confirm inactive | MEKK2mut confirm inactive | MEKK3-MEK5 inh inactive
Cc1cc(NC(=O)c2cc(-c3ccc(OC(C)C)cc3)nc3ccccc23)no1	none (no result: WT yeast gro inh, ABCG2 block, ABCB1 inh)
CSc1ccc(/C=N/n2c(C)cc(C)cc2=O)cc1	none
Cc1ccc(C2=NN(CC(=O)NCc3cccnc3)C(=O)CC2)cc1	MEKK3 PB1 HTS 140 | MEKK2wt confirm inactive | MEKK2mut confirm inactive | MEKK3-MEK5 inh inactive
O=C(CNC(=O)c1ccc(N2C(=O)c3ccccc3C2=O)cc1)OCC(=O)c1cccc2ccccc12	MEKK2 WT-MEK5 4.0[inhibitor], MEKK3 PB1 HTS 2.0[inhibitor] | MEKK2wt confirm inactive | MEKK2mut confirm inactive | MEKK3-MEK5 inh inactive
Cc1c(NC(=O)CSc2nnc3c4ccccc4n(CCc4ccccc4)c3n2)c(=O)n(-c2ccccc2)n1C	none
Cc1nn2c(NCCCN(C)C)c3c(nc2c1-c1ccccc1)CCC3	MEKK2 WT-MEK5 173, MEKK2mut PB1 HTS 34 | MEKK2wt confirm inactive | MEKK2mut confirm inactive | MEKK3-MEK5 inh inactive
COc1ccc(C2c3ccc(O)cc3Oc3ncn(Cc4ccco4)c(=N)c32)cc1OC (stereo not drawn)	none (no result: WT yeast gro inh, ABCG2 block, ABCB1 inh)
O=S(=O)(c1ccc(C(F)(F)F)cc1)N1CCCN(c2ccc(C(F)(F)F)cn2)CC1	MEKK2 WT-MEK5 46[inhibitor], MEKK3 PB1 HTS 47[inhibitor] (no result: WT yeast gro inh, ABCG2 block, ABCB1 inh) | MEKK2wt confirm inactive | MEKK2mut confirm inactive | MEKK3-MEK5 inh inactive
COc1cccc(-c2nc3ccccc3s2)c1	none
COc1ccc([N+](=O)[O-])cc1NC(=O)CSc1nncn1-c1ccccc1	MEKK2mut PB1 HTS 55.0 | MEKK2wt confirm inactive | MEKK2mut confirm inactive | MEKK3-MEK5 inh inactive
CNCC(=O)Nc1c(C)n[nH]c1C	MEKK3 PB1 HTS 148 | MEKK2wt confirm inactive | MEKK2mut confirm inactive | MEKK3-MEK5 inh inactive

Bioassay records (PubChem BioAssay)
